Source: PubChem
Rows were chosen to be rich in hits. Some 2.3% of all compounds tested hit in one or more screens of this group.
DNMT1 inh – blocks human DNA methyltransferase DNMT1; DNMT1 molecular beacon, Hinp1I cleavage, fluorescence; P26358; inhibition (reported as % activation of signal), % at 10 µM; 360,000 compounds, 0.83% hits; AID 588458; in the data active = inhibition above about 50%
MT1-MMP act inh – inhibitors of human MT1-MMP activation. 360,000 compounds, 0.061% hits. HT1080 RFP-PRO-GFP cells, GFP/RFP ratio fluorescence, overnight; percent of plate control window, DMSO zero. GFP/RFP ratio change, % at 20 µM. AID 651647;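 active = GFP/RFP ratio change of at least 30% with cell ATP level not reduced by more than half and red fluorescence within 50% of control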
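system = RFP-PRO-GFP reporter HT1080 cells | dosing = 20 µM single dose, 1% DMSO | timing = overnight cell settling, then overnight compound exposure, 37 °C, 5% CO2 | read-out basis = GFP/RFP fluorescence ratio | controls = DMSO and RFP-L50D-GFP cell wells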
CSN inh – inhibitors of human CSN-mediated cullin deneddylation; Q92905; 360,000 compounds, 0.38% hits; Purified CSN, SCF-Nedd8-OG deneddylation, fluorescence polarization; inhibition, % at 12.5 µM;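 active = pattern-corrected inhibition above about 35%, with an unprinted fluorescence ratio check between 0.5 and 1.5, limit read from the data, passing the limit was not always enough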
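Test system: purified human Csn5 enzyme expressed in HEK293T cells. Amount: 0.24 nM enzyme. Reagent: SCFSkp2-Nedd8OG substrate at 10 nM final. Schedule: 90 min incubation of compound, enzyme and substrate at room temperature. Detection: fluorescence polarization. Read-out: % inhibition of substrate cleavage by Csn5.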
SUMO1 PPI mod – alters human SUMO1 binding to SIM partners | P63165 | SUMO1 binding to a labelled peptide, TR-FRET, 1 h | inhibition, % at 20 µM | 360,000 compounds, 0.33% hits | AID 602429; in the data active = inhibition above about 37%
Rpn11 block – inhibitors of human proteasome Rpn11. human 26S proteasome, Ub4-pepOG fluorescence polarization; 20S core pre-blocked with epoxomicin. 360,000 compounds, 0.59% hits. AID 588493. inhibition, % at 20 µM;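 active = inhibition at 20 µM, scaled to each plate's controls, above about 33%, limit read from the data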
SKN-1 inh – inhibitors of C. elegans SKN-1 | C. elegans VP596 Pgst-4::GFP/RFP ratio, acrylamide-induced, 24 h | 360,000 compounds, 0.49% hits | inhibition, % at 21.8 µM | AID 624304;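 active = interference check ratio from 0.5 to 1.5 plus GFP to RFP signal ratio inhibition reaching or exceeding a fixed threshold, cut at about 30% in these data, passing the limit was not always enough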
A number is an active result.

For O=C(COC(=O)c1ccc([N+](=O)[O-])s1)NCc1ccc(F)cc1 the results were DNMT1 inh inactive, MT1-MMP act inh inactive, CSN inh inactive, SUMO1 PPI mod 49.4, Rpn11 block inactive and SKN-1 inh inactive.
Screening O=C(C[n+]1cccc2ccccc21)c1ccc(NC(=O)c2ccccc2)cc1 returned DNMT1 inh inactive, MT1-MMP act inh inactive, CSN inh inactive, SUMO1 PPI mod inactive and SKN-1 inh inactive.
`Cn1c(NCCc2ccncc2)nc2cc(-c3cccc(C(F)(F)F)c3)sc2c1=O` gave DNMT1 inh inactive, MT1-MMP act inh inactive, CSN inh inactive, SUMO1 PPI mod inactive, Rpn11 block inactive and SKN-1 inh inactive.
Screening COc1cc(CNC(C)(C)CO)cc(Br)c1OCc1ccc(Cl)cc1 returned DNMT1 inh inactive, MT1-MMP act inh inactive, CSN inh inactive, SUMO1 PPI mod inactive, Rpn11 block inactive and SKN-1 inh 54.9.
`COc1cccc(NC(=O)c2cc3c(=O)n4ccccc4nc3n(CC(C)C)c2=N)c1` gave DNMT1 inh inactive, MT1-MMP act inh inactive, CSN inh inactive, SUMO1 PPI mod inactive, Rpn11 block inactive and SKN-1 inh inactive.
CCOC(=O)c1ccccc1NC(=O)/C=C/c1cc(OC)c(OC)c(OC)c1 was read as DNMT1 inh inactive, MT1-MMP act inh inactive, CSN inh inactive, SUMO1 PPI mod 43, Rpn11 block inactive and SKN-1 inh inactive.
For CC(C)(C)NC(=O)C1C(c2ccc(C(F)(F)F)cc2)=Nc2ccccc2N1C(=O)c1cccc(C(F)(F)F)c1 (stereo unspecified) the results were MT1-MMP act inh inactive, CSN inh inactive, SUMO1 PPI mod inactive and SKN-1 inh inactive.
`Cc1ccc(-n2nnnc2SCC(=O)Nc2ccc3c(c2)COC3=O)cc1C` gave DNMT1 inh inactive, MT1-MMP act inh inactive, CSN inh inactive, SUMO1 PPI mod 40, Rpn11 block inactive and SKN-1 inh inactive.
`O=C(CSc1nnc(-c2ccncc2)n1-c1ccc(F)cc1)NC(=O)NCc1ccco1` gave DNMT1 inh 68, MT1-MMP act inh inactive, CSN inh inactive, SUMO1 PPI mod inactive, Rpn11 block inactive and SKN-1 inh inactive.
Clc1ccc(N2CCN(/N=C/c3cccnc3)CC2)cc1 was read as DNMT1 inh inactive, MT1-MMP act inh inactive, CSN inh inactive, SUMO1 PPI mod inactive, Rpn11 block inactive and SKN-1 inh 66.
COC(=O)C1=C(C)OC(N)=C(C#N)C1c1ccco1 (stereo unspecified) was read as DNMT1 inh inactive, MT1-MMP act inh inactive, CSN inh inactive, SUMO1 PPI mod inactive, Rpn11 block inactive and SKN-1 inh inactive.
For CN1C(=O)CC2(C)C1=CCc1scnc12 (stereo unspecified) the results were DNMT1 inh inactive, MT1-MMP act inh inactive, CSN inh inactive, SUMO1 PPI mod inactive, Rpn11 block inactive and SKN-1 inh inactive.
Screening CCC(=O)N1CCCC1(C)C(=O)NCc1ccc(SC)cc1 (stereo unspecified) returned DNMT1 inh inactive, MT1-MMP act inh inactive, CSN inh inactive, SUMO1 PPI mod inactive, Rpn11 block inactive and SKN-1 inh inactive.
Screening N=c1c(C(=O)NCc2ccco2)cc2c(=O)n3ccccc3nc2n1Cc1ccccc1 returned DNMT1 inh 75, MT1-MMP act inh inactive, CSN inh inactive, SUMO1 PPI mod inactive, Rpn11 block inactive and SKN-1 inh inactive.
Screening O=C(COc1ccc2c(-c3ccccc3)cc(=O)oc2c1)NCCCN1CCOCC1 returned DNMT1 inh inactive, MT1-MMP act inh inactive, CSN inh inactive, SUMO1 PPI mod inactive, Rpn11 block inactive and SKN-1 inh inactive.
For Cc1ccc(N(C(=O)CCC(=O)Nc2cc(C)on2)C(C(=O)NC2CCCC2)c2ccccc2)cc1 (stereo unspecified) the results were DNMT1 inh inactive, MT1-MMP act inh inactive, CSN inh inactive, SUMO1 PPI mod inactive, Rpn11 block inactive and SKN-1 inh inactive.
COC(=O)COc1ccc(NC(=O)Cn2nc(-c3ccccc3)c3ccccc3c2=O)cc1 was read as DNMT1 inh inactive, MT1-MMP act inh inactive, CSN inh inactive, SUMO1 PPI mod inactive, Rpn11 block inactive and SKN-1 inh inactive.
O=C1Nc2ccccc2C1=Nc1ccc(S(=O)(=O)Nc2nccs2)cc1 was read as DNMT1 inh inactive, MT1-MMP act inh inactive, CSN inh inactive, SUMO1 PPI mod 88, Rpn11 block inactive and SKN-1 inh inactive.
Screening CCCCN(C)c1c(C)nc2ccc(C(=O)N(C)Cc3ccco3)cn12 returned DNMT1 inh inactive, MT1-MMP act inh inactive, CSN inh inactive, SUMO1 PPI mod inactive, Rpn11 block inactive and SKN-1 inh inactive.
For O=c1[nH]c2cc(Cl)c(Br)cc2o1 the results were DNMT1 inh inactive, MT1-MMP act inh inactive, CSN inh inactive, SUMO1 PPI mod inactive, Rpn11 block inactive and SKN-1 inh 35.
COc1ccc(Cl)cc1CC1(C)C(=O)Nc2ccc(S(=O)(=O)NC3CCCCC3)cc21 (stereo unspecified) was read as DNMT1 inh inactive, MT1-MMP act inh inactive, CSN inh inactive, SUMO1 PPI mod inactive, Rpn11 block inactive and SKN-1 inh inactive.
For COc1ccc(S(=O)(=O)Nc2cc3c4c(oc3c3ccccc23)CC(C)(C)CC4=O)cc1 the results were DNMT1 inh inactive, MT1-MMP act inh inactive, CSN inh inactive, SUMO1 PPI mod inactive, Rpn11 block inactive and SKN-1 inh 35.
For CCOc1ccc(NC(=O)/C(C#N)=C\c2ccc(N3CCCC3)c(C)c2)cc1 the results were DNMT1 inh inactive, MT1-MMP act inh inactive, CSN inh 47, SUMO1 PPI mod inactive and SKN-1 inh inactive.
Screening NC(=O)c1c(NC(=O)c2ccco2)sc2c1CCC2 returned DNMT1 inh inactive, MT1-MMP act inh inactive, CSN inh inactive, SUMO1 PPI mod inactive, Rpn11 block inactive and SKN-1 inh inactive.
Screening COC(=O)C1(C(=O)OC)c2cc3c(cc2CN(S(=O)(=O)c2ccc(C)cc2)C1CC(C)=O)OCO3 (stereo unspecified) returned MT1-MMP act inh inactive, CSN inh inactive, SUMO1 PPI mod inactive and SKN-1 inh inactive.
`CCC(=O)Nc1cccc(NC(=S)NC(=O)c2ccccc2)c1` gave DNMT1 inh inactive, MT1-MMP act inh inactive, CSN inh inactive, SUMO1 PPI mod inactive, Rpn11 block inactive and SKN-1 inh inactive.
`CCn1c2ccc(F)cc2c2nc3ccccc3nc21` gave DNMT1 inh inactive, MT1-MMP act inh inactive, CSN inh inactive, SUMO1 PPI mod inactive, Rpn11 block inactive and SKN-1 inh 40.
Screening COc1ccc(/C=C/C(=O)OCC(=O)NC2CCCCCCC2)cc1 returned DNMT1 inh inactive, MT1-MMP act inh inactive, CSN inh inactive, SUMO1 PPI mod inactive, Rpn11 block inactive and SKN-1 inh inactive.
For CCN(CC)C1=CC2=CC(=C(C#N)C#N)CCC2CC1 (stereo unspecified) the results were DNMT1 inh active, MT1-MMP act inh inactive, CSN inh inactive, SUMO1 PPI mod inactive and SKN-1 inh inactive.
